Results taken from ChEMBL document CHEMBL3769404, “Novobiocin Analogues That Inhibit the MAPK Pathway” (J Med Chem, 2016).
The source made the active and inactive calls. The calls are words filed in the database; no cut-off is given here.

Columns and labels:
[1] = tested on: A549; assay: Cytotoxicity against human A549 cells assessed as cell growth inhibition after 72 hrs by MTS assay; format: functional, cell-based; conditions: A549, 72 h
How it was run: (§1)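 Cells grown to confluence, seeded at 2000 cells/well and left overnight to attach. Compound added across a concentration range in DMSO (1% final), then 72 h at 37 °C, 5% CO2. Growth read by MTS/PMS relative to 1% DMSO wells (100% growth). IC50 taken from two separate experiments, each in triplicate.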

[2] = tested on: A549; assay: Effect on B-Raf level in human A549 cells at five times IC50 value after 12 to 24 hrs by Western blot analysis; format: ADME, cell-based
How it was run: (§2)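 MPER lysates with protease/phosphatase inhibitors. 15 µg protein per lane on reducing 10% SDS gels, transferred to PVDF, immunoblotted, HRP chemiluminescent detection.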

[3] = target: T1, B-raf/RAF proto-oncogene serine/threonine-protein kinase (Homo sapiens) (UniProt P04049+P15056); assay: Inhibition of B-Raf/C-Raf in human A549 cells assessed as decrease in phosphorylated MEK levels at five times IC50 value after 12 hrs by Western blot analysis; format: cell-based
T1 sequence (P04049 whole entry, looked up): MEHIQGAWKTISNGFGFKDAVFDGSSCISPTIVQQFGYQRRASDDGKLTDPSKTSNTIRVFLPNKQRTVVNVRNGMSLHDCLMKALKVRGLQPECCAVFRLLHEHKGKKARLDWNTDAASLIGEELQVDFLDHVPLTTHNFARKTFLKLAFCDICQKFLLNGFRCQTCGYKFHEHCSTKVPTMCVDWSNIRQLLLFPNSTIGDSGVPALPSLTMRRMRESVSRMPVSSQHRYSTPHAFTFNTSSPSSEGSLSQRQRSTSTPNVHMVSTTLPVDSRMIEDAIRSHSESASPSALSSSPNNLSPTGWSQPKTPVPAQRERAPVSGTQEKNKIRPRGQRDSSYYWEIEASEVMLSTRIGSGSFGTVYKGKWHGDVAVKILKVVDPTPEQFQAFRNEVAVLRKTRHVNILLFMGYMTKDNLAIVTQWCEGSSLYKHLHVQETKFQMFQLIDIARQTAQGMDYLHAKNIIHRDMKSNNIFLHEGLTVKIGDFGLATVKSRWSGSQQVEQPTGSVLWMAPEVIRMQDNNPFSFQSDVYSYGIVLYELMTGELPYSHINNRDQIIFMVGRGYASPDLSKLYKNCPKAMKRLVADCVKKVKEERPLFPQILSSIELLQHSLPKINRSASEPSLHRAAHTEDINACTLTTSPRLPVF
T1 sequence (P15056 whole entry, looked up): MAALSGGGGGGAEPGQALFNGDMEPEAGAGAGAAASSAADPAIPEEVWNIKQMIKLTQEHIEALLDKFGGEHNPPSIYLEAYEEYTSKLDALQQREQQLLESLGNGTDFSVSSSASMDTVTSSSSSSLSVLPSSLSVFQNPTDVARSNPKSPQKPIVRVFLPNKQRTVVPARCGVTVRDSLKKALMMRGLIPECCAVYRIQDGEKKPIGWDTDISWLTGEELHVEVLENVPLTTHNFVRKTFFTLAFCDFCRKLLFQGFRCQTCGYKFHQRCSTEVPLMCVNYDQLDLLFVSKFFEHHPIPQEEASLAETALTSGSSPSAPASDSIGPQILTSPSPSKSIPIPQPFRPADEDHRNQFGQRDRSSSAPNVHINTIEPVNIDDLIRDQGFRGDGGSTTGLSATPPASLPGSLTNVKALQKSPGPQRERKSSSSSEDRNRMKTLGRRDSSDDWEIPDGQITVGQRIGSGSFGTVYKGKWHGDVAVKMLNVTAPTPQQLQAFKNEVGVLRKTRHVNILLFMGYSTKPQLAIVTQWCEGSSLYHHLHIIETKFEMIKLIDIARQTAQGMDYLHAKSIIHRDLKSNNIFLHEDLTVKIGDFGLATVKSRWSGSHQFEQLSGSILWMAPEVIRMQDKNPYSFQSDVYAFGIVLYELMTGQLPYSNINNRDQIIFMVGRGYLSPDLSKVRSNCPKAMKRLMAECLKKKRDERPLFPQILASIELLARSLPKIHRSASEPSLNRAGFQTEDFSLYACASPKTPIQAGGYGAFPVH

[4] = target: T1, B-raf/RAF proto-oncogene serine/threonine-protein kinase (Homo sapiens); assay: Inhibition of B-Raf/C-Raf in human A549 cells assessed as decrease in phosphorylated ERK levels at five times IC50 value after 12 hrs by Western blot analysis; format: cell-based
[5] = target: T1, B-raf/RAF proto-oncogene serine/threonine-protein kinase (Homo sapiens); assay: Inhibition of B-Raf/C-Raf in human A549 cells assessed as effect on phosphorylated MEK levels at five times IC50 value after 24 hrs by Western blot analysis; format: cell-based; how it was run: as §2
[6] = target: T1, B-raf/RAF proto-oncogene serine/threonine-protein kinase (Homo sapiens); assay: Inhibition of B-Raf/C-Raf in human A549 cells assessed as effect on phosphorylated ERK levels at five times IC50 value after 24 hrs by Western blot analysis; format: cell-based; how it was run: as §2
[7] = Cytotoxicity against human SKBR3 cells by MTS assay; conditions: SK-BR-3
[8] = tested on: MCF7; assay: Cytotoxicity against human MCF7 cells assessed as cell growth inhibition after 72 hrs by MTS assay; format: functional, cell-based; conditions: MCF7, 72 h; how it was run: as §1
[9] = tested on: MRC5; assay: Cytotoxicity against human MRC5 cells assessed as cell growth inhibition after 72 hrs by MTS assay; format: cell-based; conditions: MRC5, 72 h; how it was run: as §1
[10] = target: T2, Heat shock protein HSP90 (Homo sapiens) (UniProt P07900+P08238); assay: Inhibition of Hsp90 in human MCF7 cells assessed as effect on EGFR protein degradation at 0.5 to 5 times IC50 value after 12 hrs by western blot analysis; format: cell-based
How it was run: (§3)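 MPER lysates. 15 µg protein per lane, reducing 10% SDS-PAGE, PVDF transfer, immunoblot for EGFR, Her2, C-Raf and Hsp90, chemiluminescent detection.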

[11] = target: T2, Heat shock protein HSP90 (Homo sapiens); assay: Inhibition of Hsp90 in human MCF7 cells assessed as effect on Her2 protein degradation at 0.5 to 5 times IC50 value after 12 hrs by western blot analysis; format: cell-based; how it was run: as §3
[12] = target: T2, Heat shock protein HSP90 (Homo sapiens); assay: Inhibition of Hsp90 in human MCF7 cells assessed as effect on c-Raf protein degradation at 0.5 to 5 times IC50 value after 12 hrs by western blot analysis; format: cell-based; how it was run: as §3
[13] = target: T2, Heat shock protein HSP90 (Homo sapiens); assay: Inhibition of Hsp90 in human A549 cells assessed as effect on EGFR protein degradation at 0.5 to 5 times IC50 value after 12 hrs by western blot analysis; format: cell-based; how it was run: as §3
[14] = target: T2, Heat shock protein HSP90 (Homo sapiens); assay: Inhibition of Hsp90 in human A549 cells assessed as effect on Her2 protein degradation at 0.5 to 5 times IC50 value after 12 hrs by western blot analysis; format: cell-based; how it was run: as §3
[15] = target: T2, Heat shock protein HSP90 (Homo sapiens); assay: Inhibition of Hsp90 in human A549 cells assessed as effect on c-Raf protein degradation at 0.5 to 5 times IC50 value after 12 hrs by western blot analysis; format: cell-based; how it was run: as §3
[16] = target: T2, Heat shock protein HSP90 (Homo sapiens); assay: Inhibition of Hsp90 in human PC3MM2 cells upto 100 uM by luciferase refolding assay; format: cell-based
How it was run: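 Luciferase-expressing PC3-MM2 cells heat-denatured at 50 °C for 8–12 min until luminescence fell to 1% of initial. 60,000 cells/100 µL added to compound (0–100 µM, 1% DMSO final) and left 1 h to recover. Luciferin/ATP/CoA reagent then added and luminescence read at once. Refolding expressed relative to 1% DMSO wells; triplicate points fitted to dose-response curves.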

[17] = target: T1, B-raf/RAF proto-oncogene serine/threonine-protein kinase (Homo sapiens); assay: Inhibition of B-Raf/C-Raf in human A549 cells assessed as decrease in phosphorylated MEK levels at five times IC50 value by Western blot analysis; format: cell-based; conditions: TDE = time-dependent effect
[18] = target: T1, B-raf/RAF proto-oncogene serine/threonine-protein kinase (Homo sapiens); assay: Inhibition of B-Raf/C-Raf in human A549 cells assessed as decrease in phosphorylated ERK levels at five times IC50 value by Western blot analysis; format: cell-based; conditions: TDE = time-dependent effect
[19] = target: T2, Heat shock protein HSP90 (Homo sapiens); assay: Inhibition of Hsp90 in human A549 cells assessed as effect on EGFR levels at five times IC50 value after 2 to 12 hrs by Western blot analysis; format: cell-based
How it was run: (§4)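 Lysed in MPER with protease/phosphatase inhibitors, clarified at 14,000g. 15 µg protein per lane run on reducing 10% gels, transferred to PVDF, immunoblotted, detected by HRP chemiluminescence.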

[20] = target: T2, Heat shock protein HSP90 (Homo sapiens); assay: Inhibition of Hsp90 in human A549 cells assessed as decrease in C-Raf levels at five times IC50 value after 2 to 12 hrs by Western blot analysis; format: cell-based; how it was run: as §4
[21] = target: T1, B-raf/RAF proto-oncogene serine/threonine-protein kinase (Homo sapiens); assay: Inhibition of B-Raf/C-Raf in human A549 cells assessed as decrease in phosphorylated MEK levels after 12 hrs by Western blot analysis; format: cell-based
[22] = target: T1, B-raf/RAF proto-oncogene serine/threonine-protein kinase (Homo sapiens); assay: Inhibition of B-Raf/C-Raf in human A549 cells assessed as decrease in phosphorylated ERK levels after 12 hrs by Western blot analysis; format: cell-based
[23] = tested on: A549; assay: Inhibition of PI3K activity in human A549 cells assessed as effect on phosphorylated Akt level at five times IC50 value after 2 to 12 hrs by Western blot analysis; format: cell-based; how it was run: as §4
[24] = tested on: A549; assay: Effect of total Akt levels in human A549 cells at five times IC50 value after 2 to 12 hrs by Western blot analysis; format: ADME, cell-based; how it was run: as §4
[25] = target: T1, B-raf/RAF proto-oncogene serine/threonine-protein kinase (Homo sapiens); assay: Inhibition of B-Raf/C-Raf heterodimerization in human A549 cells at five times IC50 value after 24 hrs by SDS-PAGE/Western blot analysis; format: cell-based
How it was run: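 Lysed in 0.1% NP40, 50 mM Tris pH 7.5, 150 mM NaCl with inhibitors. 500 µg protein incubated with B-Raf antibody overnight at 4 °C, captured on Protein G beads for 3 h at 4 °C, washed, eluted, then SDS-PAGE and immunoblot for c-Raf.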

[26] = tested on: A549; assay: Effect on total Erk level in human A549 cells at five times IC50 value after 2 to 12 hrs by western blot analysis; format: ADME, cell-based; how it was run: as §4
[27] = tested on: A549; assay: Effect on total Mek level in human A549 cells at five times IC50 value after 2 to 12 hrs by western blot analysis; format: ADME, cell-based; how it was run: as §4
[28] = target: T2, Heat shock protein HSP90 (Homo sapiens); assay: Inhibition of Hsp90 in human A549 cells assessed as decrease in Her2 levels at five times IC50 value after 24 hrs by Western blot analysis; format: cell-based; how it was run: as §2
[29] = target: T2, Heat shock protein HSP90 (Homo sapiens); assay: Inhibition of Hsp90 in human A549 cells assessed as decrease in EGFR levels at five times IC50 value after 24 hrs by Western blot analysis; format: cell-based; how it was run: as §2
[30] = target: T2, Heat shock protein HSP90 (Homo sapiens); assay: Inhibition of Hsp90 in human A549 cells assessed as decrease in c-Raf levels at five times IC50 value after 24 hrs by Western blot analysis; format: cell-based; how it was run: as §2
[31] = target: T2, Heat shock protein HSP90 (Homo sapiens); assay: Inhibition of Hsp90 in human MCF7 cells assessed as decrease in EGFR levels at five times IC50 value after 12 hrs by Western blot analysis; format: cell-based; how it was run: as §3
[32] = target: T2, Heat shock protein HSP90 (Homo sapiens); assay: Inhibition of Hsp90 in human MCF7 cells assessed as decrease in Her2 levels at five times IC50 value after 12 hrs by Western blot analysis; format: cell-based; how it was run: as §3
[33] = target: T2, Heat shock protein HSP90 (Homo sapiens); assay: Inhibition of Hsp90 in human MCF7 cells assessed as decrease in C-Raf levels at five times IC50 value after 12 hrs by Western blot analysis; format: cell-based; how it was run: as §3
[34] = target: T2, Heat shock protein HSP90 (Homo sapiens); assay: Inhibition of Hsp90 in human A549 cells assessed as decrease in EGFR levels at five times IC50 value after 12 hrs by Western blot analysis; format: cell-based
[35] = target: T2, Heat shock protein HSP90 (Homo sapiens); assay: Inhibition of Hsp90 in human A549 cells assessed as decrease in Her2 levels at five times IC50 value after 12 hrs by Western blot analysis; format: cell-based
[36] = target: T2, Heat shock protein HSP90 (Homo sapiens); assay: Inhibition of Hsp90 in human A549 cells assessed as decrease in C-Raf levels at five times IC50 value after 12 hrs by Western blot analysis; format: cell-based
[37] = tested on: MCF7; assay: Effect on Hsp90 expression in human MCF7 cells at 0.5 to 5 times IC50 value after 12 hrs by western blot analysis; format: ADME, cell-based; conditions: mcf7, 12 h; how it was run: as §3

N#Cc1c(Oc2ccc(F)c(NC(=O)Cc3cccc(C(F)(F)F)c3)c2)ccc2nc(NC(=O)C3CC3)sc12
IC50 [1]: 1700 nM
Activity [2]: Non-toxic

COc1cccc(-c2cccc(NC(=O)Nc3cc4ccc(OC5CCN(C)CC5)c(C)c4oc3=O)c2)c1
IC50 [1]: 280 nM
inhibition [3]: Active
inhibition [4]: Active
inhibition [5]: inactive
inhibition [6]: inactive

CCCS(=O)(=O)Nc1ccc(F)c(C(=O)c2c[nH]c3ncc(-c4ccc(Cl)cc4)cc23)c1F [VEMURAFENIB]
Activity [2]: Non-toxic

COc1ccc(NC(=O)Nc2cc3ccc(OC4CCN(C)CC4)c(C)c3oc2=O)cc1-c1ccccc1
IC50 [1]: 410 nM
inhibition [3]: Active
inhibition [4]: Active
inhibition [5]: inactive
inhibition [6]: inactive

CO[C@@H]1[C@@H](OC(N)=O)[C@@H](O)[C@H](Oc2ccc3c(O)c(NC(=O)c4ccc(O)c(CC=C(C)C)c4)c(=O)oc3c2C)OC1(C)C [NOVOBIOCIN]
IC50 [7]: 700000 nM

COc1cccc(-c2cc(NC(=O)Nc3cc4ccc(OC5CCN(C)CC5)c(C)c4oc3=O)ccc2OC)c1
IC50 [1]: 150 nM
IC50 [8]: 170 nM
IC50 [9]: 4300 nM
inhibition [10]: inactive
inhibition [11]: inactive
inhibition [12]: inactive
inhibition [13]: inactive
inhibition [14]: inactive
inhibition [15]: inactive
inhibition [16]: inactive
inhibition [17]: tde
inhibition [18]: tde
inhibition [19]: inactive
inhibition [20]: inactive
inhibition [21]: Dose-dependent effect
inhibition [22]: Dose-dependent effect
Activity [23]: inactive
Activity [24]: Non-toxic
inhibition [25]: Active
Activity [26]: Non-toxic
Activity [27]: Non-toxic

Cc1c(OC2CCN(C)CC2)ccc2cc(NC(=O)Nc3cccc(-c4ccccc4)c3)c(=O)oc12
IC50 [1]: 60 nM
inhibition [28]: Active
inhibition [29]: Active
inhibition [30]: Active

Cc1c(OC2CCN(C)CC2)ccc2cc(NC(=O)Nc3ccccc3)c(=O)oc12
IC50 [1]: 240 nM
IC50 [8]: 770 nM
IC50 [9]: 3600 nM
inhibition [31]: Active
inhibition [32]: Active
inhibition [33]: Active
inhibition [34]: Active
inhibition [35]: Active
inhibition [36]: Active
Activity [37]: Non-toxic
